In test [1] the test system is Leishmania major. The experiment in a line: Antileishmanial activity against Leishmania major DESTO promastigotes after 72 hrs. Type of test: functional, organism-based. In outline: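 Log-phase promastigotes grown at 22-25 °C in RPMI-1640 with 10% heat-inactivated FBS, seeded at 1 × 10^6 cells/mL. Compounds were taken from a 1 mg/mL stock (DMSO, then complete medium), serially diluted, and incubated 21-22 °C for 72 h. Viable parasites were counted microscopically in a Neubauer chamber, and IC50 was derived by curve fitting. Run in duplicate.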

Test [2] deals with NIH3T3. The experiment in a line: Cytotoxicity against mouse 3T3 cells after 72 hrs by MTT assay. It is filed as cell-based. In outline:
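Mouse fibroblasts were kept in DMEM with 5% FBS, penicillin and streptomycin at 37 °C under 5% CO2, seeded at 3 × 10^4 cells/mL, and left overnight. Fresh medium holding a compound concentration series was added for 72 h. MTT (2 mg/mL) was added for 4 h, then DMSO, and formazan was read at 540 nm. The value is the concentration giving 50% growth inhibition.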
A general note: Tetrazolium dyes change colour on reduction, which living cells bring about.

Where [3] appears, read: Mus musculus, NIH3T3, 72 h, read-out: IC50.

As to `CC(C)(O)[C@@H]1CC[C@](C)([C@@H]2[C@@H](O)C[C@@]3(C)[C@@H]4C[C@H](O)[C@H]5C(C)(C)[C@@H](O)CC[C@@]56C[C@@]46CC[C@]23C)O1`, the IC50 in test [1] was 108 µM; in test [2] (setting [3]), greater than 100 µM.
Regarding `C[C@@H]1C[C@@H]([C@H](O)CC2CC(=O)NC(=O)C2)C(=O)[C@@H](C)C1` [CYCLOHEXIMIDE], in test [2] (nih3t3), the IC50 turned out to be 0.912 µmol.
For the molecule `C[C@@H]1C[C@@]2(O[C@H]3C[C@@]4(C)[C@@H]5C[C@H](O)[C@H]6C(C)(C)[C@@H](O[C@@H]7OC[C@@H](O)[C@@H](O)[C@H]7O)CC[C@@]67C[C@@]57CC[C@]4(C)[C@@H]13)O[C@H](O)[C@]1(C)O[C@H]21`, the IC50 in test [1] was 64.35 µmol; in test [2] (setting [3]) it was greater than 100 µM.
`N=C(N)c1ccc(OCCCCCOc2ccc(C(=N)N)cc2)cc1` [PENTAMIDINE] displayed an IC50 in test [1] of 4.32 µmol.
On the same count and under the same terms, then `C[C@@H]1[C@H](O)[C@@H](C)/C=C/C=C/C=C/C=C/C=C/C=C/C=C/[C@H](O[C@@H]2O[C@H](C)[C@@H](O)[C@H](N)[C@@H]2O)C[C@@H]2O[C@](O)(C[C@@H](O)C[C@@H](O)[C@H](O)CC[C@@H](O)C[C@@H](O)CC(=O)O[C@H]1C)C[C@H](O)[C@H]2C(=O)O` [AMPHOTERICIN B], with 0.54 µmol.
Turning to `CC(C)(O)[C@@H]1CC[C@](C)([C@H]2[C@@H](O)C[C@@]3(C)[C@@H]4C[C@H](O)[C@H]5C(C)(C)[C@@H](O[C@@H]6OC[C@@H](O)[C@H](O)[C@H]6O)CC[C@@]56C[C@@]46CC[C@]23C)O1`, the IC50 in test [1] stood at 56.51 µmol; in test [2] (nih3t3) it was 19.51 µmol.
With `CO[C@H]1C[C@@H](C)[C@H]2[C@H](C[C@@]3(C)[C@@H]4C[C@H](O)[C@H]5C(C)(C)[C@@H](O[C@@H]6OC[C@@H](O)[C@@H](O)[C@H]6O)CC[C@@]56C[C@@]46CC[C@]23C)O1`, the IC50 in test [1] was 93.65 µmol; in test [2] (setting [3]), 52.4 µM.
